Assay results as given in ChEMBL document CHEMBL2157870 (J Med Chem, 2012).
In brackets after ≈: the same amount, converted by molar mass.

Columns and labels:
[1] = test system: Mus musculus; assay: AUC (0 to infinity) in CD1 mouse at 20 mg/kg, po; format: ADME, organism-based, Plasma; design: time infinity, dose 20 mg/kg, route oral; settings: in vivo
Method in brief: (§1)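 Female CD-1 mice, 8 weeks old, were given a single oral gavage dose as a suspension in 0.5% methylcellulose in sterile water. Blood was taken from three mice per time point (5 min–24 hr) into K3EDTA and processed to plasma. After acetonitrile protein precipitation, samples were analysed by LC-MS/MS with a warfarin internal standard. Noncompartmental analysis used linear-up/log-down trapezoidal AUC and at least three non-zero concentrations after Tmax.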

[2] = target: Voltage-gated inwardly rectifying potassium channel KCNH2 (Homo sapiens, UniProt Q12809); assay: Inhibition of human ERG by patch clamp assay
Chain of Voltage-gated inwardly rectifying potassium channel KCNH2 (Q12809 whole entry): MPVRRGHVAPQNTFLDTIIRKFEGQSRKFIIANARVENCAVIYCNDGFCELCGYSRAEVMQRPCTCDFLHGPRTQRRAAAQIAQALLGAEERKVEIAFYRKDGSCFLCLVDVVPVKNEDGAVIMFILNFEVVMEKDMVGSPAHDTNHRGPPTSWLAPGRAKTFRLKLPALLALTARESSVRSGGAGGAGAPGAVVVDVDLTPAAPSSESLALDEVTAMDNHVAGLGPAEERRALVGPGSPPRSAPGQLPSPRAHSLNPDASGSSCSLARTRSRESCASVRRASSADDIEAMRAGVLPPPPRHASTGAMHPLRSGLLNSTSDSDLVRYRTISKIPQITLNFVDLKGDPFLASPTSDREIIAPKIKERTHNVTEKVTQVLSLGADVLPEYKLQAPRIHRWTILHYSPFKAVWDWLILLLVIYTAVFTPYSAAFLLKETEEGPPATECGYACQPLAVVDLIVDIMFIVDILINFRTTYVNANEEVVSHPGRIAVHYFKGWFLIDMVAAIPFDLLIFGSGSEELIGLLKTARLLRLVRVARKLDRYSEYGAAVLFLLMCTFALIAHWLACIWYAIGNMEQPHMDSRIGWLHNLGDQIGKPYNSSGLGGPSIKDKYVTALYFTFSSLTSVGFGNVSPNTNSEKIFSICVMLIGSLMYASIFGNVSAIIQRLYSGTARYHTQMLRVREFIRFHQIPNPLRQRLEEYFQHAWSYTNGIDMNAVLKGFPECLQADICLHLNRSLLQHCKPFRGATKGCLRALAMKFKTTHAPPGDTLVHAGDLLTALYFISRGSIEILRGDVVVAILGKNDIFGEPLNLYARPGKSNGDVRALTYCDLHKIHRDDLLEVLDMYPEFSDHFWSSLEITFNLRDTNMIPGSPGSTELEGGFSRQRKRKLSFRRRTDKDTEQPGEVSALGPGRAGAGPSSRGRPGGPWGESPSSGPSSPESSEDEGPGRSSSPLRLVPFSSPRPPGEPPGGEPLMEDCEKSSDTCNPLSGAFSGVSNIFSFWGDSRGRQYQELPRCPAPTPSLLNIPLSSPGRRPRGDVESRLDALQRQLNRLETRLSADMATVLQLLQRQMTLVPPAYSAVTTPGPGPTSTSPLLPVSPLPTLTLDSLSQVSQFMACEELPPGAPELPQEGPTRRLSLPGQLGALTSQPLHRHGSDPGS

[3] = test system: Mus musculus; assay: Cmax in CD1 mouse at 500 mg/kg, po; format: ADME, organism-based; design: dose 500 mg/kg, route oral; settings: in vivo; method in brief: as §1
[4] = target: T1, CYP2D6 (Homo sapiens, UniProt P10635); assay: Inhibition of CYP2D6 in human liver microsomes at 10 uM after 20 mins by LC-MS/MS analysis relative to control; values are per cent of control
T1 sequence (P10635 whole entry): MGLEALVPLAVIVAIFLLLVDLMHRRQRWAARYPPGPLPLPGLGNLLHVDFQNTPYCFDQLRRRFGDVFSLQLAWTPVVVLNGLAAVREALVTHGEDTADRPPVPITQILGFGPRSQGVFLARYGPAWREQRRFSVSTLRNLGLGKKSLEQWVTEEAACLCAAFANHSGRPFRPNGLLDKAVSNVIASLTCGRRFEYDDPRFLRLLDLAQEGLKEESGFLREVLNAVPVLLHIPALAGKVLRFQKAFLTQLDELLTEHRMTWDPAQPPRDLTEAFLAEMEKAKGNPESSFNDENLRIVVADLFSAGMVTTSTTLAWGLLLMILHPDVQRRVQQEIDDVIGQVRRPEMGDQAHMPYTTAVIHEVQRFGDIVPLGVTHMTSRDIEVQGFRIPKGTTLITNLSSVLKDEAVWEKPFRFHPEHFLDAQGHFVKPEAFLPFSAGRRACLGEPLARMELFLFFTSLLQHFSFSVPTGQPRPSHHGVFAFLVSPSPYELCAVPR

[5] = test system: HepG2; assay: Cytotoxicity against human HepG2 cells at 25 uM after 72 hrs by celltiter-glo assay; format: cell-based; settings: hepg2, 72 h
[6] = test system: Plasmodium berghei; assay: Antimalarial activity against Plasmodium berghei NK-65 infected in ICR mouse assessed as parasitemia level at 200 mg/kg, po administered day 3, 4 and 5 post infection measured up to day 30 by Geimsa staining; format: functional
Method in brief: (§2)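 Female Swiss outbred ICR mice, 15–20 g, given 1 X 10^6 P. berghei NK-65 infected red cells from donor mice in plasma at day 0 (modified Thompson's test). Patent infection confirmed by tail blood smear on day 3. Oral single daily doses in 0.5% HEC on days 3, 4, 5. Vehicle controls. Survival recorded daily to day 30. Parasitemia from Giemsa thin films on days 3, 6, 13, 20, 27, counting ≥1000 cells.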

[7] = test system: Mus musculus; assay: AUC (0 to infinity) in CD1 mouse at 200 mg/kg, po; format: ADME, organism-based, Plasma; design: time infinity, dose 200 mg/kg, route oral; settings: in vivo; method in brief: as §1
[8] = (§3) Apparent volume of distribution during terminal phase in CD1 mouse at 20 mg/kg, po; format: ADME, organism-based; design: dose 20 mg/kg, route oral; settings: CD1, mouse, in vivo, read-out: Vz/F; method in brief: as §1
[9] = test system: Mus musculus; assay: Tmax in CD1 mouse at 500 mg/kg, po; format: ADME, organism-based; design: dose 500 mg/kg, route oral; settings: in vivo; method in brief: as §1
[10] = test system: Mus musculus; assay: Cmax in CD1 mouse at 200 mg/kg, po; format: ADME, organism-based; design: dose 200 mg/kg, route oral; settings: in vivo; method in brief: as §1
[11] = test system: Mus musculus; assay: Tmax in CD1 mouse at 200 mg/kg, po; format: ADME, organism-based; design: dose 200 mg/kg, route oral; settings: in vivo; method in brief: as §1
[12] = test system: Plasmodium berghei; assay: Antimalarial activity against Plasmodium berghei NK-65 infected in ICR mouse assessed as survival rate at 100 mg/kg, po administered day 3, 4 and 5 post infection; format: functional; method in brief: as §2
[13] = test system: Mus musculus; assay: Cmax in CD1 mouse at 20 mg/kg, po; format: ADME, organism-based; design: dose 20 mg/kg, route oral; settings: in vivo; method in brief: as §1
[14] = test system: Plasmodium falciparum; assay: Antimalarial activity against Plasmodium falciparum 3D7 after 72 hrs by MSF assay; format: functional, organism-based; settings: 3D7, 72 h
[15] = test system: hERG; assay: Therapeutic index, ratio of IC50 for human ERG to EC50 for Plasmodium falciparum K1; settings: read-out: Ratio IC50/EC50
[16] = Solubility of the compound in PBS at 10 mM after 18 hrs by UV spectroscopic analysis; format: physicochemical
[17] = Intrinsic clearance in […] mouse liver microsomes at 2 mM; format: ADME, Microsome; settings: read-out: CLH
[18] = test system: Raji; assay: Cytotoxicity against human Raji cells at 25 uM after 72 hrs by celltiter-glo assay; format: cell-based
[19] = test system: Mus musculus; assay: AUC (0 to infinity) in CD1 mouse at 500 mg/kg, po; format: ADME, organism-based, Plasma; design: time infinity, dose 500 mg/kg, route oral; settings: in vivo; method in brief: as §1
[20] = test system: Plasmodium berghei; assay: Antimalarial activity against Plasmodium berghei NK-65 infected in ICR mouse assessed as parasitemia level at 100 mg/kg, po administered day 3, 4 and 5 post infection measured up to day 30 by Geimsa staining; format: functional; method in brief: as §2
[21] = test system: Plasmodium berghei; assay: Antimalarial activity against Plasmodium berghei NK-65 infected in ICR mouse assessed as survival rate at 200 mg/kg, po administered day 3, 4 and 5 post infection; format: functional; method in brief: as §2
[22] = Permeability of the compound at 10 uM at pH 7.4 by PAMPA; format: ADME; settings: pH 7.4, 10 µM
Method in brief: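 PAMPA: diluted compound in system solution buffer at pH 7.4 was placed in the donor well over a GIT-lipid-painted membrane, with acceptor solution buffer in the acceptor well. The sandwich was stirred for 30 min with the aqueous boundary layer set to 40 μm. Triplicate.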

[23] = test system: Mus musculus; assay: (§4) Apparent volume of distribution during terminal phase in CD1 mouse at 500 mg/kg, po; format: ADME, organism-based; design: dose 500 mg/kg, route oral; settings: mouse, in vivo; method in brief: as §1
[24] = Apparent volume of distribution during terminal phase in CD1 mouse at 200 mg/kg, po; format: ADME, organism-based; design: dose 200 mg/kg, route oral; settings: in vivo, read-out: Vz/F; method in brief: as §1
[25] = test system: Plasmodium falciparum; assay: Antimalarial activity against Plasmodium falciparum K1 after 72 hrs by MSF assay; format: functional, organism-based; settings: K1, 72 h
[26] = test system: HEK293; assay: Cytotoxicity against human HEK293 cells at 25 uM after 72 hrs by celltiter-glo assay; format: cell-based; settings: hek293, 72 h
[27] = target: T1, CYP2D6; assay: Inhibition of CYP2D6 in human liver microsomes at 1 uM after 20 mins by LC-MS/MS analysis relative to control; values are per cent of control
[28] = test system: Mus musculus; assay: Tmax in CD1 mouse at 20 mg/kg, po; format: ADME, organism-based; design: dose 20 mg/kg, route oral; settings: in vivo; method in brief: as §1
[29] = test system: BJ; assay: Cytotoxicity against human BJ cells at 25 uM after 72 hrs by celltiter-glo assay; format: cell-based
[30] = test system: Plasmodium berghei; assay: Antimalarial activity against Plasmodium berghei NK-65 infected in ICR mouse assessed as parasitemia level at 200 mg/kg, po administered day 3, 4 and 5 post infection measured on day 6 by Geimsa staining; format: functional; method in brief: as §2
[31] = test system: Mus musculus; assay: as §3; format: ADME, organism-based; design: dose 20 mg/kg, route oral; settings: mouse, in vivo; method in brief: as §1
[32] = target: T2, ATP-sensitive inward rectifier potassium channel 11 (Homo sapiens, UniProt Q14654); assay: Inhibition of Kir6.2 by patch clamp assay
T2 sequence (Q14654 whole entry): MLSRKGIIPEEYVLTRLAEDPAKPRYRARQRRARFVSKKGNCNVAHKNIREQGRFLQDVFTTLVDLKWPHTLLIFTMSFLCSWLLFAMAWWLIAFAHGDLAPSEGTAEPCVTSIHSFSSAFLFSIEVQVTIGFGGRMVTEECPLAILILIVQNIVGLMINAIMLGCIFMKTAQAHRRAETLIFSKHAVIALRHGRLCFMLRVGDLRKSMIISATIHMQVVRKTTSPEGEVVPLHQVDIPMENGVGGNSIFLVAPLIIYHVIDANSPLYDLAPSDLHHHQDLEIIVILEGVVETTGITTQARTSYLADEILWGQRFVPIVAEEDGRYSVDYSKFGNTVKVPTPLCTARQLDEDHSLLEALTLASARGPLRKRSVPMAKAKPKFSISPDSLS

[33] = test system: Plasmodium berghei; assay: Antimalarial activity against Plasmodium berghei NK-65 infected in ICR mouse assessed as parasitemia level at 200 mg/kg, po administered day 3, 4 and 5 post infection measured on day 20 by Geimsa staining; format: functional; method in brief: as §2
[34] = test system: Plasmodium berghei; assay: Antimalarial activity against Plasmodium berghei NK-65 infected in ICR mouse assessed as parasitemia level at 100 mg/kg, po administered day 3, 4 and 5 post infection measured on day 6 by Geimsa staining; format: functional; method in brief: as §2
[35] = as §4; format: ADME, organism-based; design: dose 500 mg/kg, route oral; settings: CD1, mouse, in vivo, read-out: Vz/F; method in brief: as §1
[36] = test system: Plasmodium berghei; assay: Antimalarial activity against Plasmodium berghei NK-65 infected in ICR mouse assessed as parasitemia level at 200 mg/kg, po administered day 3, 4 and 5 post infection measured on day 13 by Geimsa staining; format: functional; method in brief: as §2

| SMILES | AUC [1] | Cmax [3] | % activity remaining at 20 min, 10 µM [4] | Activity [5] | AUC [7] | Vd/F [8] | Tmax [9] | Cmax [10] | Tmax [11] | Cmax [13] | EC90 [14] | solubility at 18 h, 10000 µM [16] | Activity [18] | AUC [19] | Vd/F [24] | EC90 [25] | Activity [26] | % activity remaining at 20 min, 1 µM [27] | Tmax [28] | Activity [29] | also measured |
| --- | --- | --- | --- | --- | --- | --- | --- | --- | --- | --- | --- | --- | --- | --- | --- | --- | --- | --- | --- | --- | --- |
| O=C(CCc1ccccc1)c1ccccc1OCC(O)CN1CCN(C(c2ccccc2)c2ccccc2)CC1 (stereo unspecified) | 0.249 µM·h | 598 nM | 59% | Non-toxic | 3.1 µM·h | 318 L/kg | 60 min | 667 nM | 30 min | 73.7 nM | 90 nM | 0.1 µM (≈ 0.0535 µg/mL) | Non-toxic | 3.37 µM·h | 603 L/kg | 100 nM | Non-toxic | 76% | 60 min | Non-toxic | IC50 [2]: 2600 nM; Activity [6]: 55.3%; MST [12]: 7 days; selectivity ratio [15]: 26; CLint scaled [17]: 70 mL/min/kg; Activity [20]: 53.6%; MST [21]: 7 days; permeability [22]: 2.3 ×10⁻⁶ cm/s; Vz/F [23]: 2020 L/kg |
| O=C(CCc1ccccc1)c1ccccc1OCC(O)CN1CCC(c2ccccc2)CC1 (stereo unspecified) | 0.224 µM·h | 1750 nM | 31% | Non-toxic | 6.8 µM·h | – | 30 min | 1620 nM | 30 min | 69.6 nM | 750 nM | 7.3 µM (≈ 3.24 µg/mL) | Non-toxic | 15.3 µM·h | 278 L/kg | 240 nM | Non-toxic | 78% | 18 min | Non-toxic | Activity [30]: 44.5%; Vz/F [31]: 1093.3 L/kg; MST [12]: 9 days; IC50 [32]: > 5000 nM; Activity [33]: 50.4%; Activity [34]: 33.3%; permeability [22]: 490 ×10⁻⁶ cm/s; Vd/F [35]: 623 L/kg; Activity [36]: 28.4% |
| O=C(CCc1ccc(F)cc1)c1ccccc1OCC(O)CN1CCN(C(c2ccccc2)c2ccccc2)CC1 (stereo unspecified) | 0.298 µM·h | 861 nM | 76% | Non-toxic | 5.67 µM·h | 370 L/kg | 30 min | 1140 nM | 60 min | 92.4 nM | 450 nM | 0.6 µM (≈ 0.332 µg/mL) | Non-toxic | 4.08 µM·h | 288 L/kg | 210 nM | Non-toxic | 83% | 30 min | Non-toxic | EC50 [14]: 160 nM; permeability ([22]; BLD = below limit of detection): BLD; Vz/F [23]: 1758 L/kg; EC50 [25]: 100 nM |
